Here are results for seven molecules from ChEMBL document CHEMBL2424622, “Development of amino-pyrimidine inhibitors of c-Jun N-terminal kinase (JNK): kinase profiling guided optimization of a 1,2,3-benzotriazole lead” (Bioorg Med Chem Lett, 2013).

For assay [1], the species on record is Homo sapiens. As to the kind of experiment: Competitive binding affinity to EGFR L747 to S752 deletion mutant, P753S mutant (unknown origin) at 10 uM in presence of ATP relative to control.
Assay [2] deals with RAC-beta serine/threonine-protein kinase (Homo sapiens) (UniProt P31751). As to the kind of experiment: Competitive binding affinity to AKT2 (unknown origin) at 10 uM in presence of ATP relative to control.
For assay [3], the target named is Atypical kinase COQ8A, mitochondrial (Homo sapiens, UniProt Q8NI60). As to the kind of experiment: Competitive binding affinity to ADCK3 (unknown origin) at 10 uM in presence of ATP relative to control. The method, boiled down: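 In vitro ATP-site competition binding assay across a diverse panel of 128 kinases, with each compound tested at a single concentration. Kinase binding is expressed relative to control.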

The target in assay [4] is T1, Cyclin-dependent kinase 11A (Homo sapiens) (UniProt Q9UQ88).
T1 sequence (whole entry): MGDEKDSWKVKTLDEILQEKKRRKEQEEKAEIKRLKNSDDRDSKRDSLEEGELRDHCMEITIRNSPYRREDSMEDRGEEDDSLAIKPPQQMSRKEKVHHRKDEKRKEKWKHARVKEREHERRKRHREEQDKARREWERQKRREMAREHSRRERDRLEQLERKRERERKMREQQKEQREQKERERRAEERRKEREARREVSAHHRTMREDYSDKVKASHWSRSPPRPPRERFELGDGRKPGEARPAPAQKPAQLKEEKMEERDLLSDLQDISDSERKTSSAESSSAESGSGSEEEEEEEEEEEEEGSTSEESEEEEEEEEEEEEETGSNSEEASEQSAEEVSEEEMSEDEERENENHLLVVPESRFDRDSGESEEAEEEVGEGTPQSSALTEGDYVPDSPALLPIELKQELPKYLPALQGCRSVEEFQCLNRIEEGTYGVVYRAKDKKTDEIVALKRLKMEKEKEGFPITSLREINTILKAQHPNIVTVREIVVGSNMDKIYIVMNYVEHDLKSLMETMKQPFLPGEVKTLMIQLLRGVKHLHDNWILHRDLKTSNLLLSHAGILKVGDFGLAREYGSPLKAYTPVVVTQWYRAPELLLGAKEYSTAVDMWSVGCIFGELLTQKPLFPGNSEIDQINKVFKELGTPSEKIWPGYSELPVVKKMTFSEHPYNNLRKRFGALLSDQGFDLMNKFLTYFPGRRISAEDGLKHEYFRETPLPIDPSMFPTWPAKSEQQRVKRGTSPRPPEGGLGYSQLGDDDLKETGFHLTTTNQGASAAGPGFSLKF
As to the kind of experiment: Competitive binding affinity to CDC2L2 (unknown origin) at 10 uM in presence of ATP relative to control. Summed up: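 In vitro ATP-site competition binding format, run as one member of a diverse 128-kinase profiling panel. Each compound was tested at a single concentration across the whole panel.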

The target of assay [5] is Ribosomal protein S6 kinase alpha-2 (Homo sapiens) (UniProt Q15349). Nature of the assay: Competitive binding affinity to RPS6KA2 kinase domain 2 (unknown origin) at 10 uM in presence of ATP relative to control.
Assay [6] concerns the target MAP/microtubule affinity-regulating kinase 3 (Homo sapiens) (UniProt P27448). As to the kind of experiment: Competitive binding affinity to MARK3 (unknown origin) at 10 uM in presence of ATP relative to control.
Assay [7] concerns the target Mitogen-activated protein kinase 6 (Homo sapiens, UniProt Q16659). Nature of the assay: Competitive binding affinity to ERK3 (unknown origin) at 10 uM in presence of ATP relative to control.
The target in assay [8] is MAP kinase-activated protein kinase 2 (Homo sapiens) (UniProt P49137). Nature of the assay: Competitive binding affinity to MAPKAPK2 (unknown origin) at 10 uM in presence of ATP relative to control.
The target in assay [9] is Wee1-like protein kinase (Homo sapiens) (UniProt P30291). Nature of the assay: Competitive binding affinity to WEE1 (unknown origin) at 10 uM in presence of ATP relative to control.
Assay [10] has as its target T2, NUAK family SNF1-like kinase 2 (Homo sapiens) (UniProt Q9H093).
T2 sequence (whole entry): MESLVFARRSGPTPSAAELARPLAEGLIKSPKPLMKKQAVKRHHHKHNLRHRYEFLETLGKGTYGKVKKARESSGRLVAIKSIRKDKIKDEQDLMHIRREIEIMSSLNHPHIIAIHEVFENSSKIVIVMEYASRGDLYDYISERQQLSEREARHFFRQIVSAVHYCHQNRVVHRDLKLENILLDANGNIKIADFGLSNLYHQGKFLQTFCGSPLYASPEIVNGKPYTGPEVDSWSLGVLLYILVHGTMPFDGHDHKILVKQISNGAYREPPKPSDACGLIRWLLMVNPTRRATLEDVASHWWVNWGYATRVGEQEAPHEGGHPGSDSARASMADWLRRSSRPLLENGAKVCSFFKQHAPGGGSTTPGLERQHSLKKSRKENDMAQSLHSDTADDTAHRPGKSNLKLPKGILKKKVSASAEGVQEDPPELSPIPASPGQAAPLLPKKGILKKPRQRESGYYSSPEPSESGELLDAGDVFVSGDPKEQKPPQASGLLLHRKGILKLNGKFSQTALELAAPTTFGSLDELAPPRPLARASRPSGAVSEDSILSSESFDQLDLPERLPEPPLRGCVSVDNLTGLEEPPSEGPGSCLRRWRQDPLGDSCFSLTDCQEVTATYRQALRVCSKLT
As to the kind of experiment: Competitive binding affinity to SNARK (unknown origin) at 10 uM in presence of ATP relative to control.

For assay [11], the species on record is Homo sapiens. As to the kind of experiment: Selectivity ratio of IC50 for human JNK2 to IC50 for human JNK1. Summed up:
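JNK1 and JNK2 activities were each measured as phosphorylation of GST-ATF2 (19–96) with [γ-33P]ATP, and IC50s were determined for each enzyme. The ratio is JNK2 IC50 over JNK1 IC50. IC50s are the mean of at least three experiments.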

For a further assay, the system named is HCT-116. As to the kind of experiment: Cytotoxicity against human HCT116 cells assessed as cell viability by WST-1 reduction assay. The format is cell-based. Summed up:
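Cytotoxicity was measured in an HCT-116 cell proliferation assay as reduction of WST-1 reagent. Values are the mean of at least three experiments.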

The structures appear in SMILES notation.

Chain of MAP kinase-activated protein kinase 2 (Homo sapiens) (P49137 whole entry, looked up): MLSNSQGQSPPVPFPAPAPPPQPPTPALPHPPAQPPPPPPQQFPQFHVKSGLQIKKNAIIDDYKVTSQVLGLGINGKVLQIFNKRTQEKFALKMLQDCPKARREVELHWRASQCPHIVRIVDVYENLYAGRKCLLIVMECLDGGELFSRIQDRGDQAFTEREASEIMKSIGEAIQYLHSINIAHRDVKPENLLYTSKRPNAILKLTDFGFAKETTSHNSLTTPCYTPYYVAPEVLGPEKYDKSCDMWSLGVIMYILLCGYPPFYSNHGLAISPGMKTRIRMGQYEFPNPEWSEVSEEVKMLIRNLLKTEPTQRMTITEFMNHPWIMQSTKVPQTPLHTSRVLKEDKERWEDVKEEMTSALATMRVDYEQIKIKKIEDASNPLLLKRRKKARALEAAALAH
Chain of RAC-beta serine/threonine-protein kinase (Homo sapiens) (P31751 whole entry): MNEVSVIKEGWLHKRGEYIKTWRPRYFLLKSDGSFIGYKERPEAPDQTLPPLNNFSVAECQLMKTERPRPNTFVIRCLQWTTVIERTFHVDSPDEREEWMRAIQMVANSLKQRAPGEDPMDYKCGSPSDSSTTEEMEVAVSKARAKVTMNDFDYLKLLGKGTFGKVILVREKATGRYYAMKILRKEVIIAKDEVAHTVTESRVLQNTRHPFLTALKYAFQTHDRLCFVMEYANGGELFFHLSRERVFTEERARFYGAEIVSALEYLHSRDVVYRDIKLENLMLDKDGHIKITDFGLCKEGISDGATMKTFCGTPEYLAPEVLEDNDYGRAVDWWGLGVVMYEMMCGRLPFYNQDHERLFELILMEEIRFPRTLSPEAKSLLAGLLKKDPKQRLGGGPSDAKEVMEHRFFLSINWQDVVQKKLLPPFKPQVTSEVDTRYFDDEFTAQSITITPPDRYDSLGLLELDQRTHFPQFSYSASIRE
Chain of Ribosomal protein S6 kinase alpha-2 (Homo sapiens) (Q15349 whole entry, the tested form may be a part): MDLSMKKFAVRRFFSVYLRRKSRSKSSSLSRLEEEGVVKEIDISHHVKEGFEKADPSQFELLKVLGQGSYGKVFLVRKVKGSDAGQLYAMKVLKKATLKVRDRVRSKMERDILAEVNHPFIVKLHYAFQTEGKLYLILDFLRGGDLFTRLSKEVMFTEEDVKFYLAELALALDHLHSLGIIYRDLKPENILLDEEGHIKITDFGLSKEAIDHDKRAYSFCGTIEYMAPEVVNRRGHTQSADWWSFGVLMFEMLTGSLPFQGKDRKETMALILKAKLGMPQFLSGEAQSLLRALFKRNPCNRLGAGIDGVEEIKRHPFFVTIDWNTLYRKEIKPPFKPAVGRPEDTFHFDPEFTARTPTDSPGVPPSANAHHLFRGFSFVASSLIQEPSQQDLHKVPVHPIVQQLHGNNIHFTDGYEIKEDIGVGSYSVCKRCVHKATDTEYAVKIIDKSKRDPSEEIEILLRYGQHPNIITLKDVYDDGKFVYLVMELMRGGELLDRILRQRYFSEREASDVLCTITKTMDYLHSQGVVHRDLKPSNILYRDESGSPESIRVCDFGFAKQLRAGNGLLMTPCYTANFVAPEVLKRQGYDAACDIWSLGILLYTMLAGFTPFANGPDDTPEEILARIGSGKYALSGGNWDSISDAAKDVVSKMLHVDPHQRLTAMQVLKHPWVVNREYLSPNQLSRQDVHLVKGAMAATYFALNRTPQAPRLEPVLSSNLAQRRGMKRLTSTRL
Chain of Atypical kinase COQ8A, mitochondrial (Q8NI60 163-647 limits assumed): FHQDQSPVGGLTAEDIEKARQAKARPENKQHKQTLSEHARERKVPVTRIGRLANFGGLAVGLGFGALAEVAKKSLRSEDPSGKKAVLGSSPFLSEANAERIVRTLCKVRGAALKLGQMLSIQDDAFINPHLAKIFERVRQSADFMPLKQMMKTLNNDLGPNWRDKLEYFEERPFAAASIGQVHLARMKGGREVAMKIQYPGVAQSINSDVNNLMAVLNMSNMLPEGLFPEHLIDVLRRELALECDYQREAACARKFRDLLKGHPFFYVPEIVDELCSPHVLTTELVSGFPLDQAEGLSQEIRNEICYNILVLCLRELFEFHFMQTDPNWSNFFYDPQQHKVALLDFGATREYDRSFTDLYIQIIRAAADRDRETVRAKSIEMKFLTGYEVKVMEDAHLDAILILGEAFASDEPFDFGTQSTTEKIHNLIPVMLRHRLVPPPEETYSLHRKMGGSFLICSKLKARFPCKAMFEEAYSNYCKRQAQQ
Chain of Mitogen-activated protein kinase 6 (Q16659 whole entry): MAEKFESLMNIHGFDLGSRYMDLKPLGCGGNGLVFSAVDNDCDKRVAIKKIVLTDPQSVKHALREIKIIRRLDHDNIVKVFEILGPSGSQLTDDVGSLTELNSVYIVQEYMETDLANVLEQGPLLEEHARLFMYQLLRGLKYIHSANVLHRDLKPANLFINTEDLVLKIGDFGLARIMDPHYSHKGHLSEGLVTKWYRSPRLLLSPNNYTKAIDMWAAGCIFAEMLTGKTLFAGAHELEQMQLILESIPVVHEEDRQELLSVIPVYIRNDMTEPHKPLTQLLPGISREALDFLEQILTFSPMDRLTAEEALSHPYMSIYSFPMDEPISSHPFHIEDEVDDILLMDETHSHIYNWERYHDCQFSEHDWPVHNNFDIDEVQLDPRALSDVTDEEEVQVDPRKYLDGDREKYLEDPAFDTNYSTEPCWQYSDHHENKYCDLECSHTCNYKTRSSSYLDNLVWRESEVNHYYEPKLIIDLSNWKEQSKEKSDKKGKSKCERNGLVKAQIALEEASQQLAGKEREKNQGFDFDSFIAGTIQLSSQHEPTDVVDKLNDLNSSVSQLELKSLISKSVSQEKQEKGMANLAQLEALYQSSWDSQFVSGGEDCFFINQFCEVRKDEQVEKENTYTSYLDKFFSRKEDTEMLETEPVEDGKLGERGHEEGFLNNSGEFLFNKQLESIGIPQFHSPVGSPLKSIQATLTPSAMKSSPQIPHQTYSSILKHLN
Chain of MAP/microtubule affinity-regulating kinase 3 (Homo sapiens) (P27448 whole entry, looked up): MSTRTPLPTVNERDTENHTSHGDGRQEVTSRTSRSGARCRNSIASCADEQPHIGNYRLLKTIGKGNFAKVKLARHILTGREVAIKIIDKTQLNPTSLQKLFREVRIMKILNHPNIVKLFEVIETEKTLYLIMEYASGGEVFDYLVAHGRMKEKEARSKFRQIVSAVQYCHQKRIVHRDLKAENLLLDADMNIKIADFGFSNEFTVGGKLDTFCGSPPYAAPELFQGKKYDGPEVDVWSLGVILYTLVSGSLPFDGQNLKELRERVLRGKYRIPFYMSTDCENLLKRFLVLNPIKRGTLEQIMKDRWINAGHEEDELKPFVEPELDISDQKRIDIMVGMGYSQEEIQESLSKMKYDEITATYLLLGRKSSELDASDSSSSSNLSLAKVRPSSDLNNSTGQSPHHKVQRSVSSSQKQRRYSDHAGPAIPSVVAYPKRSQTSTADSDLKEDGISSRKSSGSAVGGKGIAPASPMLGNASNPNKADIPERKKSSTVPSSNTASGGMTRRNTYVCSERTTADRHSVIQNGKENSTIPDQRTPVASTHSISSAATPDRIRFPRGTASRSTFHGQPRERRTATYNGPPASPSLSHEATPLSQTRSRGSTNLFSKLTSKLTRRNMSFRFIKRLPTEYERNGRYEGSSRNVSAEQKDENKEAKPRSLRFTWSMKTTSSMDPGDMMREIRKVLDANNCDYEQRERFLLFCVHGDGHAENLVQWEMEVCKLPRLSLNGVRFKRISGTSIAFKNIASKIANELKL
Chain of Wee1-like protein kinase (Homo sapiens) (P30291 whole entry, looked up): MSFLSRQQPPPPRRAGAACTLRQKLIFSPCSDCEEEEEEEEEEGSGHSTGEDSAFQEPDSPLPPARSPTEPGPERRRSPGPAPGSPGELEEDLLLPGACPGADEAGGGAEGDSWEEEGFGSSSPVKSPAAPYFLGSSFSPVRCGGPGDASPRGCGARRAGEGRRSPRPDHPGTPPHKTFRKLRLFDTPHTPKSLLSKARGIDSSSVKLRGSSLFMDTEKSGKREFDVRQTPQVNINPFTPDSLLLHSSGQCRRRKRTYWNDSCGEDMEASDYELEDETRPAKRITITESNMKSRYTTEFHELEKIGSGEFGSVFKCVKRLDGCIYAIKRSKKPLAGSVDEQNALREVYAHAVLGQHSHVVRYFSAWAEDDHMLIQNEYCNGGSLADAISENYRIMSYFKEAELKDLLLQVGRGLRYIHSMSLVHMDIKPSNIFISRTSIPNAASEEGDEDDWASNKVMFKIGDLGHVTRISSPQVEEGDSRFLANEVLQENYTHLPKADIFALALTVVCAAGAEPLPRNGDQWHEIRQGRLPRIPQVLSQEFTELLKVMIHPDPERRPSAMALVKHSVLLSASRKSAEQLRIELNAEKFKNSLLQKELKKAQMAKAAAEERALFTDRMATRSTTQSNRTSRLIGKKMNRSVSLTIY

With `O[C@H]1CC[C@H](Nc2nccc(-c3n[nH]c4ccccc34)n2)CC1`, the inhibition is below 50% in the assay filed under Homo sapiens [1], below 50% in [2] and 79% in [3].

Turning to `O[C@H]1CC[C@H](Nc2nccc(-n3ccc4ccccc43)n2)CC1`, the inhibition is below 50% in the assay listed under Homo sapiens [1]; 95% in assay [4]; below 50% in [5]; below 50% in assay [2]; below 50% in assay [6]; 99% in [7]. For the same molecule, the inhibition in assay [3] was 80%; in assay [8], below 50%; in [9], below 50%; in assay [10] it was below 50%.

Consider `O[C@H]1CC[C@H](Nc2nccc(-n3ncc4ccccc43)n2)CC1`, for which the inhibition was below 50% in the assay filed under Homo sapiens [1]; 97% in assay [4]; below 50% in assay [5]; below 50% in [2]; below 50% in assay [6]; 100% in [7]. In addition, the inhibition in [3] was 89%; in assay [8] it was below 50%; in assay [9], below 50%; in [10] it was 78%.

Regarding `O[C@H]1CC[C@H](Nc2nccc(-n3nnc4ccccc43)n2)CC1`, the inhibition in the assay listed under Homo sapiens [1] is below 50%; in [4] it was 100%; in assay [5], 87%; in assay [2], below 50%; in assay [6] it was below 50%; in [7], 100%. Besides, the inhibition was 92% in assay [3], below 50% in assay [8], below 50% in assay [9] and 94% in assay [10]. Moreover, in the assay filed under Homo sapiens [11], the Ratio IC50 amounted to 4. For the same molecule, in the assay on HCT-116, the IC50 was 1200 nM.

In the case of `O=C([C@H]1CC[C@H](Nc2nccc(-n3nnc4ccccc43)n2)CC1)N1CCOCC1`, the Ratio IC50 in the assay filed under Homo sapiens [11] stood at 4. In addition, the IC50 in the assay on HCT-116 is 20000 nM.

For the molecule `CS(=O)(=O)CCCOc1cccc2c1ccn2-c1ccnc(N[C@H]2CC[C@H](C(=O)N3CCC(O)CC3)CC2)n1`, the inhibition in [4], in [7], in [3] and in assay [10] was above 85% throughout.

Regarding `N[C@H]1CC[C@H](Nc2nccc(-n3nnc4ccccc43)n2)CC1`, the Ratio IC50 in the assay listed under Homo sapiens [11] is 4. The concentration for half-maximal inhibition (IC50) in the assay on HCT-116 was found to be 770 nM.
